Experimental data reported in ChEMBL document CHEMBL2203100, “Disubstituted quinazoline derivatives as a new type of highly selective ligands for telomeric G-quadruplex DNA” (Eur J Med Chem, 2012).
The source made the active and inactive calls. The rule behind the calls is not given here.

Key:
Nucleic Acid [1] = experiment: Binding affinity to human telomeric HTG21 G-quadruplex DNA after 6 hrs by CD spectroscopy; format: nucleic-acid assay
Procedure, shortened: (§1)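 HTG21 in 10 mM Tris-HCl pH 7.2 with 100 mM KCl was titrated with ligand at 0–5 mol equiv. Samples were heated to 95 °C, cooled slowly to room temperature and held at 4 °C for at least 6 h. CD was scanned at 230–450 nm in a 4 mm quartz cuvette with 1 nm bandwidth, 1 nm steps and 0.5 s per point.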

Nucleic Acid [2] = experiment: Binding affinity to human fluorescent labeled oligonucleotide F21T telomeric G-quadruplex DNA assessed as change in melting temperature at 1 uM by FRET assay in presence of duplex DNA competitor ds26; format: nucleic-acid assay
Nucleic Acid [3] = experiment: Binding affinity to hairpin fluorescent labeled oligonucleotide F10T duplex DNA assessed as change in melting temperature at 1 uM after 30 secs by FRET assay
Nucleic Acid [4] = experiment: Binding affinity to human fluorescent labeled oligonucleotide F21T telomeric G-quadruplex DNA assessed as change in melting temperature at 1 uM after 30 secs by FRET assay; format: nucleic-acid assay
Nucleic Acid [5] = experiment: Binding affinity to human biotinylated telomeric HTG21 G-quadruplex DNA assessed as equilibrium dissociation constant by SPR assay; format: nucleic-acid assay
Procedure, shortened: (§2)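 Biotinylated HTG21 (d(GGG[TTAGGG]3)) or duplex DNA was folded in 50 mM Tris-HCl pH 7.2 with 100 mM KCl. About 1000 RU was captured on flow cells 1 and 2, with the third cell as blank. Six ligand concentrations from 0.15625 µM upward were injected for 150 s association and 300 s dissociation at 25 °C. KD came from global Langmuir fitting of the kinetics.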

Nucleic Acid [6] = experiment: Binding affinity to human biotinylated duplex DNA assessed as equilibrium dissociation constant upto 10 to 20 uM by SPR assay; format: nucleic-acid assay; procedure, shortened: as §2
[7] = target: Telomerase reverse transcriptase (Homo sapiens, UniProt O14746); experiment: Inhibition of human telomerase in cell free system after 1 min by TRAP-LIG assay; conditions: in the assay text read “after 20 mins” for “after 1 min”
Telomerase reverse transcriptase, sequence (O14746 whole entry): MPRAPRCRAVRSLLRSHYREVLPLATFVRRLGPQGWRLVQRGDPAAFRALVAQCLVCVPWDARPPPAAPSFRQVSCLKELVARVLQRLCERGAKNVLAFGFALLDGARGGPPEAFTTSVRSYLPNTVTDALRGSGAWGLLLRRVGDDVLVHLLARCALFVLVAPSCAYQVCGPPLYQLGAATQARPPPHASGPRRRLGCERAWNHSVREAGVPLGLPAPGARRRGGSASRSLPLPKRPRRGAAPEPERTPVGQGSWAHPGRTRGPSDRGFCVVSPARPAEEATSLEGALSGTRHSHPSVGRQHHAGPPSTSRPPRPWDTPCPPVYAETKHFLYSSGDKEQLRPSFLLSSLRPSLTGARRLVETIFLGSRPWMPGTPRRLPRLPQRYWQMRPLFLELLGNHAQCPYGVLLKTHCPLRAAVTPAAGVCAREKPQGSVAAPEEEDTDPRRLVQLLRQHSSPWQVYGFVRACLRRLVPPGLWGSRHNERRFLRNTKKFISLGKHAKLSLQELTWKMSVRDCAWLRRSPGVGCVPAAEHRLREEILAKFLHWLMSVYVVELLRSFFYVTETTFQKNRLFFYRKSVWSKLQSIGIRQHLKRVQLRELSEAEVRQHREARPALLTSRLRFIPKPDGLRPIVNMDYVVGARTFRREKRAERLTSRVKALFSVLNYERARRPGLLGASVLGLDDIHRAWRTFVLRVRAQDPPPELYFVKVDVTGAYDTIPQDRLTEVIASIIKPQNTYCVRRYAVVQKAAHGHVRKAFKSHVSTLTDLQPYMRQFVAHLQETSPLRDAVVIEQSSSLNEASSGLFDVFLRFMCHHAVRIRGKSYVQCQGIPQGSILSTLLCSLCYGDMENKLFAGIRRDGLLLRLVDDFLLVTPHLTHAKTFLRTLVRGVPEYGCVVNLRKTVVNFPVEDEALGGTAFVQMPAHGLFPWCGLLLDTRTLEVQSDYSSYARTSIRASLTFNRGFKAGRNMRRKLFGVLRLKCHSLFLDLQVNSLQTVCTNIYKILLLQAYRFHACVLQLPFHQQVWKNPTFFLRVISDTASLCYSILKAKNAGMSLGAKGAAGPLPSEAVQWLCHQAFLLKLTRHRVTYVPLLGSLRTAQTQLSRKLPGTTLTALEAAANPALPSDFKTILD
Procedure, shortened: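 TRAP-LIG used 500 ng protein extract from exponentially growing MCF-7 cells to extend 0.1 µg TS primer. The buffer was 20 mM Tris-HCl pH 8.3, 68 mM KCl, 1.5 mM MgCl2, 1 mM EGTA and 0.05% Tween 20, with 125 µM dNTPs and BSA, plus ligand at various concentrations or none. After 20 min elongation and purification, products were amplified with ACX/TS primers and Taq for 35 cycles (94 °C 30 s, 61 °C 1 min, 72 °C 1 min).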

Nucleic Acid [8] = experiment: Binding affinity to human telomeric HTG21 G-quadruplex DNA after 6 hrs in presence of K+ ions by CD spectroscopy; format: nucleic-acid assay; procedure, shortened: as §1
HL-60 [9] = experiment: Growth inhibition of human HL60 cells assessed as decrease in population doubling at 1.25 uM after 12 days; format: functional, cell-based
Nucleic Acid [10] = experiment: Binding affinity to human oligonucleotide telomeric HT6 G-quadruplex DNA at 0.5:1 ligand to quadruplex ratio by NMR spectroscopy; format: nucleic-acid assay
Procedure, shortened: (§3)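 1H NMR titration at 400 MHz and 25 °C of 0.5 mM [d(TTAGGG)]4 in 90% H2O/10% D2O with 25 mM potassium phosphate (pH 7.0) and 150 mM KCl. Ligand:quadruplex ratios were 0, 0.25, 0.5, 1 and 2. Water was suppressed by Watergate. Shifts and broadening of DNA signals were followed. The oligonucleotide was HPLC-purified.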

HL-60 [11] = experiment: Induction of telomere shortening in human HL60 cells at 1.25 uM after 16 days by telomeric restriction fragment length assay; format: functional
Procedure, shortened: (§4)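 HL60 cells were treated with ligand (0.625 or 1.25 µM) or 0.1% DMSO for 16 days. Genomic DNA was digested with HinfI/RsaI and run on a 0.8% agarose gel, then blotted to nylon and fixed at 120 °C for 20 min. The blot was hybridized with a DIG-labeled telomeric probe, bound with anti-DIG-alkaline phosphatase and detected by chemiluminescence.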

HL-60 [12] = experiment: Cytotoxicity against human HL60 cells assessed as decrease in population doubling at 2.5 uM after 8 days; format: functional, cell-based
HL-60 [13] = experiment: Induction of senescence in human HL60 cells assessed as beta galactosidase activity at 1.25 uM measured every 4 days for 16 days; format: functional, cell-based
Procedure, shortened: (§5)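 After 16 days of long-term HL60 culture with ligand renewed every 4 days (1.25 µM shown, versus 0.1% DMSO), cells were fixed in 2% formaldehyde/0.2% glutaraldehyde for 15 min at room temperature. They were washed with PBS and stained overnight at 37 °C with X-gal (1 mg/mL). SA-β-Gal and enlarged or flattened morphology were scored by optical microscopy.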

Nucleic Acid [14] = experiment: Binding affinity to human oligonucleotide telomeric HT6 G-quadruplex DNA by NMR spectroscopy; format: nucleic-acid assay; procedure, shortened: as §3
Nucleic Acid [15] = experiment: Binding affinity to G4 site of human oligonucleotide telomeric HT6 G-quadruplex DNA by NMR spectroscopy; format: nucleic-acid assay; procedure, shortened: as §3
HL-60 [16] = experiment: Cytotoxicity against human HL60 cells assessed as cell viability after 48 hrs by MTT assay; format: functional, cell-based; conditions: HL-60, 48 h
Procedure, shortened: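 HL60 cells were seeded at 1.0 × 10³ per well and exposed to a range of compound concentrations for 48 h at 37 °C in 5% CO2. MTT (5 mg/mL) was added for 4 h, formazan was dissolved in DMSO and OD was read at 570 nm. Each dose was run in triplicate, and IC50 was taken from mean OD versus concentration curves.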

HL-60 [17] = experiment: Growth inhibition of human HL60 cells assessed as decrease in population doubling at 0.625 uM after 16 days; format: functional, cell-based
HL-60 [18] = experiment: Growth inhibition of human HL60 cells assessed as decrease in population doubling at 2.5 uM after 12 days; format: functional, cell-based
Nucleic Acid [19] = experiment: Binding affinity to A3 site of human oligonucleotide telomeric HT6 G-quadruplex DNA by NMR spectroscopy; format: nucleic-acid assay; procedure, shortened: as §3
HL-60 [20] = experiment: Induction of telomere shortening in human HL60 cells at 0.625 uM after 16 days by telomeric restriction fragment length assay; format: functional, cell-based; procedure, shortened: as §4
HL-60 [21] = experiment: Induction of senescence in human HL60 cells assessed flattened cells measured every 4 days for 16 days by optical microscopy; format: functional, cell-based; procedure, shortened: as §5
HL-60 [22] = experiment: Induction of senescence in human HL60 cells assessed enlarged cells measured every 4 days for 16 days by optical microscopy; format: functional, cell-based; procedure, shortened: as §5

Row | SMILES | Activity (Nucleic Acid [2]) | ΔTm (Nucleic Acid [3]) [°C] | ΔTm (Nucleic Acid [4]) [°C] | other results
1 | CN(C)CCCNCCC(=O)Nc1cc(Cl)ccc1-c1nc(NCCCN(C)C)c2ccccc2n1 | – | – | – | Activity (Nucleic Acid [1]): Active
2 | CN(C)CCCNc1c2ccccc2nc2c1[nH]c1ccccc12 | inactive | 5.5 | 9.9 | –
3 | CN(C)CCCNc1nc(-c2ccc(Cl)cc2NC(=O)CNCCN2CCCCC2)nc2ccccc12 | – | 0.2 | 9.6 | –
4 | CN(C)CCCNc1nc(-c2ccc(Cl)cc2NC(=O)CN2CCOCC2)nc2ccccc12 | Active | 0 | 3.9 | –
5 | CN(C)CCCNc1nc(-c2ccc(Cl)cc2NC(=O)CCN2CCCCC2)nc2ccccc12 | – | 0.2 | 11.8 | –
6 | CN(C)CCCNc1nc(-c2ccc(Cl)cc2NC(=O)CNCCN2CCCC2)nc2ccccc12 | – | 0.3 | 10.4 | –
7 | CN(C)CCCNCC(=O)Nc1cc(Cl)ccc1-c1nc(NCCCN(C)C)c2ccccc2n1 | Active | 0.3 | 13 | Kd (Nucleic Acid [5]): 0.337 µM; Activity (Nucleic Acid [6]): inactive
8 | CN(C)CCCNc1nc(-c2ccc(Cl)cc2NC(=O)CN2CCCC2)nc2ccccc12 | – | 0.1 | 7.4 | –
9 | CN(C)CCCNc1nc(-c2ccc(Cl)cc2NC(=O)CCN2CCCC2)nc2ccccc12 | – | 0.2 | 12.8 | –
10 | CN(C)CCCNc1nc(-c2ccc(Cl)cc2NC(=O)CCN2CCOCC2)nc2ccccc12 | Active | 0.1 | 8.4 | –
11 | CN(C)CCCNc1nc(-c2ccc(Cl)cc2NC(=O)CCCN2CCCCC2)nc2ccccc12 | – | 0.2 | 11.6 | –
12 | CN(C)CCCNc1nc(-c2ccc(Cl)cc2N)nc2ccccc12 | – | 0.3 | 0.7 | –
13 | CN(C)CCCNc1nc(-c2ccc(Cl)cc2NC(=O)CN2CCCCC2)nc2ccccc12 | – | 0.2 | 5.4 | –
14 | CN(C)CCCNc1nc(-c2ccc(Cl)cc2NC(=O)CN2CCN(C)CC2)nc2ccccc12 | Active | 0.3 | 10.1 | Kd (Nucleic Acid [5]): 2.11 µM; Activity (Nucleic Acid [6]): inactive; IC50 [7]: 29.3 µM; Activity (Nucleic Acid [8]): Active
15 | CCN(CC)CC(=O)Nc1cc(Cl)ccc1-c1nc(NCCCN(C)C)c2ccccc2n1 | – | 0.1 | 4.5 | –
16 | CN(C)CCCNc1nc(-c2ccc(Cl)cc2NC(=O)CCCN2CCN(C)CC2)nc2ccccc12 | Active | 0.4 | 14.7 | Kd (Nucleic Acid [5]): 0.278 µM; Activity (Nucleic Acid [6]): inactive; Activity (Nucleic Acid [1]): Active; IC50 [7]: 7.7 µM
17 | CCN(CC)CCCNCC(=O)Nc1cc(Cl)ccc1-c1nc(NCCCN(C)C)c2ccccc2n1 | – | 0.2 | 12.3 | –
18 | CN(C)CCCNc1nc(-c2ccc(Cl)cc2NC(=O)CCCN2CCOCC2)nc2ccccc12 | Active | 0.1 | 9.8 | –
19 | CCN(CC)CCC(=O)Nc1cc(Cl)ccc1-c1nc(NCCCN(C)C)c2ccccc2n1 | – | 0.1 | 14.4 | –
20 | CN(C)CCCNc1nc(-c2ccc(Cl)cc2NC(=O)CCN2CCN(C)CC2)nc2ccccc12 | Active | 0.3 | 15.5 | growth inhibition (GI) (HL-60 [9]): Active; Activity (Nucleic Acid [10]): Active; Activity (HL-60 [11]): 1.2 kilobase; Kd (Nucleic Acid [5]): 0.314 µM; Activity (HL-60 [12]): Active; Activity (HL-60 [13]): Active; Activity (Nucleic Acid [14]): Active; Activity (Nucleic Acid [6]): inactive; Activity (Nucleic Acid [15]): Active; IC50 (HL-60 [16]): 9.6 µM; growth inhibition (GI) (HL-60 [17]): Active; growth inhibition (GI) (HL-60 [18]): Active; Activity (Nucleic Acid [19]): Active; Activity (Nucleic Acid [1]): Active; Activity (HL-60 [20]): Active; IC50 [7]: 7.4 µM; Activity (HL-60 [21]): Active; Activity (HL-60 [22]): Active
